# Assay results from ChEMBL document CHEMBL4402602, “Discovery of (2R)-N-[3-[2-[(3-Methoxy-1-methyl-pyrazol-4-yl)amino]pyrimidin-4-yl]-1H-indol-7-yl]-2-(4-methylpiperazin-1-yl)propenamide (AZD4205) as a Potent and Selective Janus Kinase 1 Inhibitor” (J Med Chem, 2020).
# pIC50: −log10 of the molar value. The source made the active and inactive calls. No cut-off for these calls is given here.
# Columns and labels:
# [1] = species: Homo sapiens; test: Selectivity index, ratio of IC50 for inhibition of recombinant human N-terminal GST-tagged JAK2 (831 to 1132 residues) expressed in insect cells using 5FAM-labeled GEEPLYWSFPAKKK-NH2 peptide as substrate after 10 mins in presence of 5 mM ATP by caliper mobility shift assay to IC50 for inhibition of …
# [2] = biological target: Tyrosine-protein kinase JAK2 (Homo sapiens, UniProt O60674); test: Inhibition of recombinant human N-terminal GST-tagged JAK2 (831 to 1132 residues) expressed in insect cells using 5FAM-labeled GEEPLYWSFPAKKK-NH2 peptide as substrate after 10 mins in presence of 5 mM ATP by caliper mobility shift assay
# [3] = biological target: Voltage-gated inwardly rectifying potassium channel KCNH2 (Homo sapiens, UniProt Q12809); test: Inhibition of human ERG
# [4] = biological target: T1, Tyrosine-protein kinase JAK1 (Homo sapiens, UniProt P23458); test: Inhibition of JAK1 in human NCI-H1975 cells assessed as decrease in STAT3 phosphorylation measured after 1 hr by ELISA; assay type: cell-based
# Summary of the method: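 Cellular mode-of-action assay in NCI-H1975 cells measuring inhibition of STAT3 phosphorylation. IC50 values are geometric means of at least two independent experiments.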
# [5] = Solubility of compound at pH 7.4; assay type: physicochemical; conditions: buffer
# [6] = biological target: T1, Tyrosine-protein kinase JAK1; test: Inhibition of recombinant human N-terminal GST-tagged JAK1 (866 to 1154 residues) expressed in insect cells using FITC-labeled C6-KKHTDDGYMPMSPGVA-NH peptide as substrate after 10 mins in presence of 5 mM ATP by caliper mobility shift assay
# [7] = tested on: Mus musculus; test: In vivo inhibition of EFGR T790M mutant in human NCI-H1975 cells xenografted in NCr nude mouse assessed as reduction of EGFR phosphorylation at Y1173 residue 2.5 mg/kg measured up to 24 hrs relative to control; assay type: functional
# Summary of the method: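 Satellite group of subcutaneous NCI-H1975 tumour-bearing female NCr nude mice treated for a single day at a single 2.5 mg/kg dose. pEGFR (Y1173) measured in tumour lysates at time points up to 24 h after dosing, as the EGFR (T790M) inhibition biomarker.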
# [8] = Toxicity in NCr nude mouse xenografted with human NCI-H1975 cells harboring EGFR T790M mutant assessed as effect on body weight at 2.5 mg/kg, po qd administered for 18 days post 10 days of implantation; assay type: organism-based; conditions: in vivo
# [9] = tested on: NCI-H1975; test: Antitumor activity against human NCI-H1975 cells harboring EGFR T790M mutant xenografted in NCr nude mouse assessed as tumor growth inhibition at 2.5 mg/kg, po qd administered for 18 days post 10 days of implantation; assay type: functional, organism-based
# Summary of the method: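 NCI-H1975 cells implanted subcutaneously in female NCr nude mice. At day 10, mice randomised into groups of 6 to 8 (mean tumour volume 189 mm³, range 152 to 250 mm³). Dosed orally for 18 days, vehicle 20% captisol. Tumour growth followed against vehicle-treated controls.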
# [10] = Solubility of compound at pH 6.5; assay type: physicochemical; conditions: buffer
# [11] = Half life in Beagle dog at 10 mg/kg, iv; assay type: ADME, organism-based, Canis lupus familiaris; conditions: in vivo
# Summary of the method: (§1)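 Male beagle dogs. Oral dose 20 mg/kg in 0.1% HPMC, pH 2. Intravenous dose 10 mg/kg in 20% TEG/D5W. AUC, observed clearance, Vdss, half-life and oral bioavailability derived from plasma exposure.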
# [12] = species: Mus musculus; conditions: 50 mg/kg
# [13] = Intrinsic clearance in human hepatocytes assessed per 10^-6 cells; assay type: ADME, cell-based, Hepatocyte
# Summary of the method: (§2)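 Intrinsic clearance measured in fresh hepatocytes from rat, dog and human. Expressed as µL/min per 10⁶ cells.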
# [14] = Efflux ratio of apparent permeability across basolateral to apical membrane over apical to basolateral membrane in human Caco2 cells; assay type: ADME, cell-based; conditions: Caco-2
# Summary of the method: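 Caco-2 monolayer permeability measured in both directions, apical to basolateral and basolateral to apical. Efflux ratio is the B to A Papp divided by the A to B Papp.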
# [15] = biological target: Vascular endothelial growth factor receptor 3 (Homo sapiens) (UniProt P35916); test: Inhibition of recombinant human N-terminal GST-tagged FLT4 (800 to end residues) expressed in baculovirus infected Sf21 cells at 1 uM relative to control
# Summary of the method: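 Single-point screen at 1 µM across a panel of 293 kinases. Percent inhibition recorded for each kinase.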
# [16] = Intrinsic clearance in dog hepatocytes assessed per 10^-6 cells; assay type: ADME, cell-based, Canis lupus familiaris, Hepatocyte
# Summary of the method: as §2
# [17] = tested on: Mus musculus; test: In vivo inhibition of JAK1 in human NCI-H1975 cells harboring EGFR T790M mutant xenografted in NCr nude mouse assessed as reduction of STAT3 phosphorylation at Y705 residue at 50 mg/kg measured after 8 hrs relative to control; assay type: functional; conditions: NCI-H1975, 8 h
# [18] = AUC in Beagle dog at 20 mg/kg, po; assay type: ADME, organism-based, Canis lupus familiaris; conditions: in vivo
# Summary of the method: as §1
# [19] = Toxicity in NCr nude mouse xenografted with human NCI-H1975 cells harboring EGFR T790M mutant assessed as effect on body weight at 50 mg/kg, po bid administered for 18 days post 10 days of implantation in combination with osimertinib at 2.5 mg/kg, po qd; assay type: organism-based; conditions: in vivo
# [20] = Solubility of compound in phosphate buffer at pH 7.4 and 37 degree C; assay type: physicochemical
# [21] = biological target: Cytochrome P450 (isoform not stated) (Homo sapiens, UniProt P04798+P05177+P05181+P08684+P10632+P10635+P11509+P11712+P13584+P20813+P20815+P20853+P24462+P24903+P33260+P33261+P51589+P78329+P98187+Q02928+Q08477+Q16678+Q16696+Q5TCH4+Q6VVX0+Q7Z449+Q8TAV3+Q96SQ9+Q9HB55); test: Inhibition of human Cytochrome P450; assay type: ADME, protein assay
# Summary of the method: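 Inhibition tested against […] at up to 30 µM. IC50 reported.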
# [22] = Toxicity in NCr nude mouse xenografted with human NCI-H1975 cells harboring EGFR T790M mutant assessed as effect on body weight at 50 mg/kg, po bid administered for 18 days post 10 days of implantation; assay type: organism-based; conditions: in vivo
# Summary of the method: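 Female NCr nude mice implanted subcutaneously with NCI-H1975 cells. Ten days after implantation, mice were randomized into groups of 6 to 8 (average tumor volume 189 mm³, range 152 to 250 mm³). They were dosed orally, as single agent or combination, at 50 mpk BID for 18 days. Vehicle was 20% captisol, with vehicle-treated controls.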
# [23] = Half life in Beagle dog at 20 mg/kg, po; assay type: ADME, organism-based, Canis lupus familiaris; conditions: in vivo
# Summary of the method: as §1
# [24] = tested on: NCI-H1975; conditions: Homo sapiens, 50 mg/kg
# [25] = Half life in Han Wistar rat at 5 mg/kg, iv; assay type: ADME, organism-based; conditions: in vivo
# Summary of the method: (§3)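 Male Han Wistar rats. Oral dose 10 mg/kg in 0.1% HPMC. Intravenous dose 5 mg/kg in 40% DMA/40% PEG/20% saline. AUC, observed clearance, Vdss, half-life and oral bioavailability derived from plasma exposure.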
# [26] = tested on: NCI-H1975; test: Antitumor activity against human NCI-H1975 cells harboring EGFR T790M mutant xenografted in NCr nude mouse assessed as tumor growth inhibition at 50 mg/kg, po bid administered for 18 days post 10 days of implantation; assay type: functional, organism-based
# Summary of the method: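 NCI-H1975 cells implanted subcutaneously in female NCr nude mice. Ten days later, mice with tumours averaging 189 mm³ (range 152–250) were randomized into groups of 6–8.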
# [27] = Intrinsic clearance in rat hepatocytes assessed per 10^-6 cells; assay type: ADME, cell-based, Hepatocyte
# Summary of the method: as §2
# [28] = AUC in Beagle dog at 10 mg/kg, iv; assay type: ADME, organism-based, Canis lupus familiaris; conditions: in vivo
# Summary of the method: as §1
# [29] = Bioavailability in Beagle dog at 20 mg/kg, po; conditions: in vivo
# [30] = Apparent permeability across apical to basolateral membrane in human Caco2 cells; assay type: ADME, cell-based; conditions: Caco-2
# Summary of the method: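 Caco-2 monolayer permeability measured in both directions, apical to basolateral and basolateral to apical. Papp reported for the A-to-B direction.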
# [31] = Volume of distribution at steady state in Han Wistar rat at 5 mg/kg, iv; assay type: ADME, organism-based; conditions: in vivo, read-out: Vdss
# Summary of the method: as §3
# [32] = species: Mus musculus; conditions: 50 mg/kg; remark: listed apart in the source
# [33] = Volume of distribution at steady state in Beagle dog at 10 mg/kg, iv; assay type: ADME, organism-based, Canis lupus familiaris; conditions: in vivo
# Summary of the method: as §1
# [34] = Half life in Han Wistar rat at 10 mg/kg, po; assay type: ADME, organism-based; conditions: in vivo
# Summary of the method: as §3
# [35] = AUC in Han Wistar rat at 5 mg/kg, iv; assay type: ADME, organism-based; conditions: in vivo
# Summary of the method: as §3
# [36] = Octanol-buffer partition coefficient, log D of the compound at pH 7.4 by shake flask method; assay type: physicochemical
# [37] = biological target: Non-receptor tyrosine-protein kinase TYK2 (Homo sapiens, UniProt P29597); test: Inhibition of TYK2 (unknown origin)
# Summary of the method: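 JAK family biochemical kinase assay run at 5 mM ATP. IC50 values are geometric means of at least two independent experiments, SEM within 0.2 log units.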
# [38] = AUC in Han Wistar rat at 10 mg/kg, po; assay type: ADME, organism-based; conditions: in vivo
# Summary of the method: as §3
# [39] = Bioavailability in Han Wistar rat at 10 mg/kg, po; conditions: in vivo
# [40] = Clearance in Han Wistar rat at 5 mg/kg, iv; assay type: ADME, organism-based; conditions: in vivo
# Summary of the method: as §3
# T1 sequence (P23458 whole entry): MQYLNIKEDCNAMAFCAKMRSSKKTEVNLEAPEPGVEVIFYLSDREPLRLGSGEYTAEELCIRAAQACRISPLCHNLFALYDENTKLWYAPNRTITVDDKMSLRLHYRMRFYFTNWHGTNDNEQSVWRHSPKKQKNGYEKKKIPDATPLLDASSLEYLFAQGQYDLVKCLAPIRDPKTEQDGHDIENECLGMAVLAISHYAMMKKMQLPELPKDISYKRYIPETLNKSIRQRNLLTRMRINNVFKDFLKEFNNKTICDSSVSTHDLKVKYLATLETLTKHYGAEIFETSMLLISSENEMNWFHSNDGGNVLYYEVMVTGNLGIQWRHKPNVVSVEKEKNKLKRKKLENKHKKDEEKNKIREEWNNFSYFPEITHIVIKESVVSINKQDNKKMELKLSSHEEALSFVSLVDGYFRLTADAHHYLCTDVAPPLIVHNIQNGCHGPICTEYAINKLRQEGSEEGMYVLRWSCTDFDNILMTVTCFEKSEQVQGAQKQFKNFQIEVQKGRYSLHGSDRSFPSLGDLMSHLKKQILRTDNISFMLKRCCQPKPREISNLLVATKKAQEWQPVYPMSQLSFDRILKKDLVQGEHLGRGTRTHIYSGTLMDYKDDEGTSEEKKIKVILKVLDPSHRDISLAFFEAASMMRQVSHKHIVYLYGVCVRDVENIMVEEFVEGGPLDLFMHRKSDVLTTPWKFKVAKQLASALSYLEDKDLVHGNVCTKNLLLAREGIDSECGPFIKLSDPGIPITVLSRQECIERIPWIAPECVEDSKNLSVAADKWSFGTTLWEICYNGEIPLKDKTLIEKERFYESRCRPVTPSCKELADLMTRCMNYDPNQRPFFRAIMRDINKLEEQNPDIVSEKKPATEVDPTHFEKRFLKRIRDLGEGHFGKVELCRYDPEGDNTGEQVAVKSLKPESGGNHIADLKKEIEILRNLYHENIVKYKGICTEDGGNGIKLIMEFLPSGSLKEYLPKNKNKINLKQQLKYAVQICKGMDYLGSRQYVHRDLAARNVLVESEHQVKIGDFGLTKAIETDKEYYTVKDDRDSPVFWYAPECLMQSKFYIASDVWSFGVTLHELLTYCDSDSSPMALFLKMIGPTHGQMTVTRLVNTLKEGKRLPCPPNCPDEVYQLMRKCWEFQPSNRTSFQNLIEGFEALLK
# Tyrosine-protein kinase JAK2, sequence (O60674 whole entry, the tested form may be a part): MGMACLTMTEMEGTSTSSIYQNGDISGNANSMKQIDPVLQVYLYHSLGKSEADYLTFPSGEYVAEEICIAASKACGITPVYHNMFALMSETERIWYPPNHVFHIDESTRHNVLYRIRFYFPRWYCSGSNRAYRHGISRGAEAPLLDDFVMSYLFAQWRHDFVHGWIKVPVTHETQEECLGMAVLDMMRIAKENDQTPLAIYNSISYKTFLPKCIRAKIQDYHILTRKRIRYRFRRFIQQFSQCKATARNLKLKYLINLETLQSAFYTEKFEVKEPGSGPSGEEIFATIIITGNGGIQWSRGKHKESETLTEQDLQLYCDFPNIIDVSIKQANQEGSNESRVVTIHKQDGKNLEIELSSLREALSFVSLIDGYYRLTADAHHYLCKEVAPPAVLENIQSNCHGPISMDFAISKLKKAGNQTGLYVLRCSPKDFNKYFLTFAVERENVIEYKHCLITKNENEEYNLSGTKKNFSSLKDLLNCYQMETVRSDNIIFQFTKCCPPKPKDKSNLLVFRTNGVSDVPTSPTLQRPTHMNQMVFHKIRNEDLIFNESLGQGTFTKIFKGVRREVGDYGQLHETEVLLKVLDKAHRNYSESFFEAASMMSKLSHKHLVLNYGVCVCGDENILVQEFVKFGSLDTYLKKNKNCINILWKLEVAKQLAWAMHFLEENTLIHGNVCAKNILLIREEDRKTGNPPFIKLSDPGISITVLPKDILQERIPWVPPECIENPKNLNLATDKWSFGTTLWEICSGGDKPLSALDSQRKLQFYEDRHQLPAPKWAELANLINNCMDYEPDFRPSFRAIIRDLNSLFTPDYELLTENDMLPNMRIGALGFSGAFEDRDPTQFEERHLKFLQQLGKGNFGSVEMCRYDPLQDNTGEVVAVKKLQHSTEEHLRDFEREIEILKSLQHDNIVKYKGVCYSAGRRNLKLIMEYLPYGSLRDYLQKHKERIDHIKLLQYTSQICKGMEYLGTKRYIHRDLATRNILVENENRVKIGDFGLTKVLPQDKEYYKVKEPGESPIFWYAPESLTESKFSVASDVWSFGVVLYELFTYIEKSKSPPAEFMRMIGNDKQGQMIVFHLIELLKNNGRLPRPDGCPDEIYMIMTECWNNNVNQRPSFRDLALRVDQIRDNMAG
# Voltage-gated inwardly rectifying potassium channel KCNH2, sequence (Q12809 whole entry): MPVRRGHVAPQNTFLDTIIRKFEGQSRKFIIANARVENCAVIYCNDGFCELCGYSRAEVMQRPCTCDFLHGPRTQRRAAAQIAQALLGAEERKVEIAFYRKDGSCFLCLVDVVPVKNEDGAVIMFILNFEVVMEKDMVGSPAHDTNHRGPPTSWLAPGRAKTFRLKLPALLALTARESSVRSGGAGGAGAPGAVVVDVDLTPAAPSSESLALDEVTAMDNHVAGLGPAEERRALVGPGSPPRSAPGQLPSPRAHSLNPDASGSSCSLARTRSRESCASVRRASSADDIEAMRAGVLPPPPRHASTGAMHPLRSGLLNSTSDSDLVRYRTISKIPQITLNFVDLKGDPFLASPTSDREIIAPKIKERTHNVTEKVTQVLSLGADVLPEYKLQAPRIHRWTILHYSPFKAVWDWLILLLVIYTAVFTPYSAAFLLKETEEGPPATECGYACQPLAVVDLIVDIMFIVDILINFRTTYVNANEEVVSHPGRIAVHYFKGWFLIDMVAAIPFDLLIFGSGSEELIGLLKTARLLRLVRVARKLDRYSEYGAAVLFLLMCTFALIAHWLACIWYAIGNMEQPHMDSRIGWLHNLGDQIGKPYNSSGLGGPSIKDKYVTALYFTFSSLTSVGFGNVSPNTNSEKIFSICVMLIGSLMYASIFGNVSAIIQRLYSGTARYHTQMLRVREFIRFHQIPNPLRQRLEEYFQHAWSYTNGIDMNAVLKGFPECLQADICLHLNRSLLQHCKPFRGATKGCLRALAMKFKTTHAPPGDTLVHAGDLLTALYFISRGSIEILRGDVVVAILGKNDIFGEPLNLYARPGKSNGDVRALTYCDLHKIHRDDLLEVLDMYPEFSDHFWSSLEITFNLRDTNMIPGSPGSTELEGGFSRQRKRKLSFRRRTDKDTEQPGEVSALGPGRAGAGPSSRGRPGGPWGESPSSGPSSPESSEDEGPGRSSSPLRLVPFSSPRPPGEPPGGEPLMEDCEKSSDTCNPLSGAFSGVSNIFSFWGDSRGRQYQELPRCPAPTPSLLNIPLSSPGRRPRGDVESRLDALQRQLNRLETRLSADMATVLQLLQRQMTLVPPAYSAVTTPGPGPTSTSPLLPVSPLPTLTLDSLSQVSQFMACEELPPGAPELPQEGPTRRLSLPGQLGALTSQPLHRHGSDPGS
# Non-receptor tyrosine-protein kinase TYK2, sequence (P29597 whole entry): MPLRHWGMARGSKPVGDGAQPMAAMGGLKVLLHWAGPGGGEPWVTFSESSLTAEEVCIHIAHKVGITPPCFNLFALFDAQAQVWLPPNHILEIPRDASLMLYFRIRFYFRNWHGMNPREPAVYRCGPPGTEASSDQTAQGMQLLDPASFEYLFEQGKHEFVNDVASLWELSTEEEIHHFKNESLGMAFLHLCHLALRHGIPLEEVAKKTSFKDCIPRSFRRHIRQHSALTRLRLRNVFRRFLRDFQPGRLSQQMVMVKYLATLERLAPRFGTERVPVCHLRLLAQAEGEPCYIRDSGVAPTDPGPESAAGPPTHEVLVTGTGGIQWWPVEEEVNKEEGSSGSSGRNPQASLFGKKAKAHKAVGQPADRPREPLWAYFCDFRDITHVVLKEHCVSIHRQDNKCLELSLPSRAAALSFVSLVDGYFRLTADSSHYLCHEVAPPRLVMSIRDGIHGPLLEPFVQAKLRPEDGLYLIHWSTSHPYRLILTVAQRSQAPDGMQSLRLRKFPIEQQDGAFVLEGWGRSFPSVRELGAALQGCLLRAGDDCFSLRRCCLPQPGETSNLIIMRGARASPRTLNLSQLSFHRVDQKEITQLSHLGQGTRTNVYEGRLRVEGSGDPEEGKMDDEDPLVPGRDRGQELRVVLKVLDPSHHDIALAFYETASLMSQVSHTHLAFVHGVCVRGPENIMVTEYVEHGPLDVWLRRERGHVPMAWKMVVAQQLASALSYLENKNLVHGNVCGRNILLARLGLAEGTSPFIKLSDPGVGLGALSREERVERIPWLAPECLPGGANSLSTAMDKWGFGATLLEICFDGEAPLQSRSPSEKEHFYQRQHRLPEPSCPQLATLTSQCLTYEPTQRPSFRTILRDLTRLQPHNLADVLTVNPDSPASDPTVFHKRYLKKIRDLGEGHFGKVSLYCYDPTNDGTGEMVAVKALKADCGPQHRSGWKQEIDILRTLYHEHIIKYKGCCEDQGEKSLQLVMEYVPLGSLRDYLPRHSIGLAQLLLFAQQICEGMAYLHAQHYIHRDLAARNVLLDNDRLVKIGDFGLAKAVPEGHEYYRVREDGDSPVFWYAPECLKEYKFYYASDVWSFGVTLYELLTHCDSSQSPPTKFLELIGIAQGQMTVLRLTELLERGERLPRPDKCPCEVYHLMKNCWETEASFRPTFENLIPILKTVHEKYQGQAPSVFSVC
smiles,measurement,setting,value
Cc1cnc(Nc2cccnc2F)nc1-c1c[nH]c2c(NC(=O)[C@@H](C)N3CCN(C)CC3)cccc12,Ratio IC50,[1],> 1110
same,pIC50,[2],4.52
same,pIC50,[3],5.00
same,pIC50,[4],7.10
COc1nn(C)cc1Nc1ncc(C)c(-c2c[nH]c3c(C(=O)Nc4ccc(C)nc4C)cccc23)n1,Ratio IC50,[1],> 115
same,solubility,[5],0.1 µM
same,pIC50,[2],< 4.52
same,pIC50,[6],6.59
C=CC(=O)Nc1cc(Nc2nccc(-c3cn(C)c4ccccc34)n2)c(OC)cc1N(C)CCN(C)C [OSIMERTINIB],inhibition (INH),[7],100%
same,Activity,[8],Non-Toxic
same,TGI,[9],inactive
COc1nn(C)cc1Nc1ncc(F)c(-c2c[nH]c3c(NC(=O)[C@@H](C)N4CCN(C)CC4)cccc23)n1,Ratio IC50,[1],347
same,pIC50,[3],< 4.48
same,pIC50,[4],6.92
Cc1ccc(C(=O)Nc2cccc3c(-c4nc(Nc5cnn(C)c5)ncc4C)c[nH]c23)c(C)n1,Ratio IC50,[1],50
same,pIC50,[2],6.70
same,pIC50,[6],8.40
COc1nn(C)cc1Nc1nccc(-c2c[nH]c3c(NC(=O)[C@@H](C)N4CCN(C)CC4)cccc23)n1 [GOLIDOCITINIB],solubility,[10],> 1000 µM
same,half-life,[11],9 h
same,inhibition,[12],Active
same,CLH,[13],< 1 µL/min
same,efflux ratio,[14],2.6
same,inhibition,[15],> 75%
same,Ratio IC50,[1],> 214
same,CLH,[16],2 µL/min
same,pIC50,[2],< 4.82
same,inhibition in vivo at 50 mg/kg,[17],80%
same,AUC,[18],5.3 µM·h
same,Activity,[19],Non-Toxic
same,solubility,[20],605 µM
same,pIC50,[21],< 4.52
same,Activity,[22],Non-Toxic
same,half-life,[23],9 h
same,TGI,[24],Active
same,half-life,[25],6 h
same,pIC50,[3],< 4.00
same,TGI,[26],inactive
same,CLH,[27],< 1.9 µL/min
same,AUC,[28],3.1 µM·h
same,bioavailability,[29],71%
same,Papp A→B,[30],7.51 ×10⁻⁶ cm/s
same,Vd,[31],8.7 L/kg
same,inhibition,[32],Active
same,Vd,[33],6.3 L/kg
same,half-life,[34],7 h
same,AUC,[35],1.2 µM·h
same,logD,[36],1.7
same,pIC50,[37],5.55
same,pIC50,[4],6.89
same,pIC50,[6],7.15
same,AUC,[38],1.7 µM·h
same,F,[39],100%
same,clearance,[40],20 mL/min/kg
N#CC[C@H]([C@H]1CCN(c2cccc(Cl)c2C#N)C1)n1cc(-c2ncnc3[nH]ccc23)cn1,Ratio IC50,[1],120
same,pIC50,[2],5.62
same,pIC50,[6],7.70
Cc1cnc(NC(=O)C2CC2)nc1-c1c[nH]c2c(NC(=O)CN(C)C)cccc12,Ratio IC50,[1],> 13
same,pIC50,[2],< 4.52
same,pIC50,[6],5.66
COc1nn(C)cc1Nc1ncc(Br)c(-c2c[nH]c3c(NC(=O)[C@@H](C)N4CCN(C)CC4)cccc23)n1,Ratio IC50,[1],196
same,pIC50,[3],4.82
same,pIC50,[4],7.03
COc1nn(C)cc1Nc1ncc(C)c(-c2c[nH]c3c(NC(=O)[C@@H](C)N4CCN(C)CC4)cccc23)n1,Ratio IC50,[1],540
same,pIC50,[3],< 4.00
same,pIC50,[4],6.89
